Test: Toxicity liver stage against HepG2, at 10uM
Type: cell-based
Parameters: test concentration 10 uM, cell line HepG2-A16-CD81EGFP
Details: human, HepG2-A16-CD81EGFP cells; read-out: INHIBITION
Method in brief: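 Uninfected HepG2-A16-CD81EGFP cells, 3 × 10^3 per well, 1536-well, plated on prespotted compound at 10 μM final, parasite-free screening media added to match infected plates; puromycin 10 μM positive, DMSO 0.5% negative; run in parallel with 48 h PbLuc assay at 37 °C, 5% CO2; viability by CellTiter-Glo luminescence, normalized to controls.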

In order of rising cytotoxicity at 10 µM:
1. Cn1ccnc1C(=O)N[C@@H]1CN(Cc2ccc(F)cc2)[C@@H]2CCCO[C@@H]21  -111%
2. Cc1csc([C@@H]2C[C@@H]3CCN(Cc4cc(C)on4)C[C@H]3O2)n1  -106%
3. CS(=O)(=O)N1CCO[C@@H]2CN(C(=O)N3CCOCC3)CC[C@@H]2C1  -105%
4. Cn1ccnc1C(=O)N[C@@H]1CN(CC2CCOCC2)[C@@H]2CCCO[C@@H]21  -97.8%
5. Cc1ccc(N2CCc3ncnc(C4CC4)c3CC2)nn1  -85%
6. O=C(NCc1ccccc1)c1nc2c(o1)CN(C(=O)c1cccnc1)C2  -76.9%
7. OCC1(O)CCCN(Cc2ccccc2OCCc2ccccc2)CC1 (stereo not given)  -45.4%
8. c1cnn(CC2CN(Cc3nc(-c4ccoc4)no3)CCO2)c1 (stereo not given)  -23.8%
9. COCCCNC(=O)c1ccccc1-n1cc(CN(C)C)cn1  -22.4%
10. O=C(NCCCn1nc2ccccn2c1=O)Nc1ccccc1Cl  -22.3%
11. O=C(NCCOC1CCCC1)c1ccc(-c2ccco2)[nH]c1=O  -20%
12. CCS(=O)(=O)N(C)C1CCN(C(=O)c2cccc(Cl)c2)CC1  -13.7%
13. NC(=O)Cn1cc(NC(=O)N2CCN(c3ccc(F)cc3)CC2)cn1  -12.9%
14. Cc1cnn(CC2CCCN2Cc2nnc(C3CC3)n2C)c1 (stereo not given)  -12.2%
15. COc1ccc(-c2c(C(C)C)nn3c(=N)c(C#N)n[nH]c23)cc1  -12.2%
16. O=C(CN1CCC(c2ccccc2)C1)NC(=O)NCC(F)(F)F (stereo not given)  -12.1%
17. CCc1ocnc1C(=O)N1CCOC(c2nc(C)n[nH]2)C1 (stereo not given)  -12%
18. CC(C)n1cnnc1C1CCCN(S(=O)(=O)CC2CCCC2)C1 (stereo not given)  -11.7%
19. CCNC(=O)[C@@H]1C[C@H](NC(=O)c2cncnc2C)CN1CCCSC  -11.7%
20. CNS(=O)(=O)c1ccc(CNC(=O)c2cc(-c3ccccn3)no2)cc1  -11.4%
21. N#CC1(NC(=O)c2ccc(-c3nc(C4CC4)n[nH]3)cc2)CC1  -10.7%
22. CCOCn1cc(NC(=O)C2CCN(S(C)(=O)=O)CC2)cn1  -10.7%
23. O=C(COc1coc(CN2CCOCC2)cc1=O)c1ccc(Cl)cc1  -10.6%
24. CCc1nc2n(n1)CC(NCC(=O)Nc1ccc(Cl)cn1)CC2 (stereo not given)  -10.3%
25. O=C(O)C1CCN(c2nc3c(-c4ccccc4F)csc3c(=O)[nH]2)CC1  -10%
26. CCOc1ccccc1C(C(=O)O)N(C)Cc1nnc(C)o1 (stereo not given)  -9.77%
27. CCn1ccnc1CN1CCCN(C(=O)c2cc(Cl)c[nH]2)CC1  -9.6%
28. CC(=O)N1CCCN(CCCc2ccccc2)CC1  -9.28%
29. CS(=O)(=O)Cc1ccc(C(=O)NC2CCc3nccn3C2)o1 (stereo not given)  -8.77%
30. Cc1ccc(CC(=O)N2CCCC(n3nc(C)cc3C)C2)cn1 (stereo not given)  -8.54%
31. COCCN1CCN(Cc2ccc(OCc3nccn3C)cc2)CC1  -7.11%
32. FC(F)(F)c1cccc(C2(CNCc3ccncc3)CCOCC2)c1  -6.98%
33. COCCn1cnnc1CN(C)c1nc(N)nc2c1CCCC2  -6.98%
34. CCC(=O)N1CCC2(CC1)COc1ccccc1S(=O)(=O)N(C)C2  -6.71%
35. O=C(COc1ccccc1)N1C[C@@H](O)[C@H](N2CCCC2)C1  -6.54%
36. Cc1nn(C)c2ncnc(N(C)CC3CCN(CC(C)C)C3)c12 (stereo not given)  -5.79%
37. CN1CCN(Cc2cn3c(n2)CN(C(=O)c2ccccn2)CC3)CC1  -5.7%
38. CCCN(C)c1ncc2c(n1)N(C)CCN(CC1CC1)C2=O  -5.69%
39. CN(Cc1c(F)cccc1Cl)C(=O)Cn1cnc(C#N)n1  -5.5%
40. Cc1nccn1-c1nccnc1C1CCN(Cc2ccc(F)cc2)CC1  -5.43%
41. CNC(=O)C1(c2cnccn2)CCCN1C(=O)c1ccn(C)n1 (stereo not given)  -5.15%
42. O=C(c1ccc2cc[nH]c2c1)N1CCC(Nc2cccnn2)CC1  -5.06%
43. CNC(=O)COc1cccc(CNC(=O)c2c(C)noc2C)c1  -4.93%
44. CC(Cn1cncn1)NCc1n[nH]c2c1CCCCC2 (stereo not given)  -4.39%
45. CCC1CN(C(=O)COc2ccc(C)nc2)CCO1 (stereo not given)  -3.7%
46. FC(F)(F)CCc1ncnn1-c1ccc2c(c1)OCO2  -3.55%
47. Cc1cc(N2CCC(Cc3cnccn3)C2)ncn1 (stereo not given)  -3.24%
48. CSCC(=O)N1CCCC(CCC(=O)N(C)CCc2ccccn2)C1 (stereo not given)  -3.09%
49. C[C@H]1C[C@@H]2CCN(Cc3nccs3)C[C@H]2O1  -3%
50. CCc1nc(CN2CCCC(NCc3nnc(C4CC4)n3C)C2)no1 (stereo not given)  -2.97%
51. CC(=O)N(C)Cc1cccc(NC(=O)N(C)CCc2cccs2)c1  -2.67%
52. CS(=O)(=O)NC[C@]12COC[C@H]1CN(C(=O)Cc1ccccc1F)C2  -2.57%
53. O=C(c1ccc(-n2cccc2)c(F)c1)N1CCCN2CCCC2C1 (stereo not given)  -2.45%
54. CC(C)(C)c1n[nH]c(C2CN(C(=O)c3csnn3)CCO2)n1 (stereo not given)  -2.44%
55. CCOCc1cnc2n1CCN(C(=O)C1=CCCC1)C2C (stereo not given)  -2.42%
56. CC(C)(C)c1noc(CN2CCCCC2Cn2cncn2)n1 (stereo not given)  -2.4%
57. O=C(Cc1ccccn1)N1CCc2ncnc(N3CCCC3)c2CC1  -2.13%
58. CN(C)CCN1CCOC2(CCN(c3nccs3)CC2)c2ccccc21  -1.99%
59. O=C(c1n[nH]c2c1CCC2)N1CCCC1c1nc(-c2ccccn2)no1 (stereo not given)  -1.82%
60. Cc1n[nH]c(C(=O)N2CCCC(C)CC2)c1Br (stereo not given)  -1.74%
61. Cc1ccc(C(=O)NCCn2nc(-n3cncn3)ccc2=O)c(C)c1  -1.25%
62. CCn1nc(C)c(CN(CCOC)C(=O)c2ccccc2N(C)C)c1C  -1.14%
63. CNC(=O)c1ccc(NC2CCN(CC(F)(F)F)C2=O)cc1Cl (stereo not given)  -1.13%
64. CC(C)(O)CCc1cccc(C(=O)N2CCC3(CCO3)CC2)c1  -0.864%
65. Cc1ccnc(C(NC(=O)c2oc(C)nc2C)C2CC2)n1 (stereo not given)  -0.392%
66. CC(C)CCN(C)C(=O)c1cnc2c(cnn2CC(C)C)c1  -0.0554%
67. Cc1nnc(NC(=O)NCc2ccc(OC3CCCC3)nc2)s1  0.141%
68. CC(=O)N1CCN(C(=O)CNc2ccc3sccc3c2)CC1  0.335%
69. Cc1cccc(I)c1C(=O)NCc1ncc[nH]1  0.392%
70. CSCC(CCO)Nc1cccc(C(F)(F)F)n1 (stereo not given)  0.515%
71. CS(=O)(=O)N[C@@H]1CCO[C@]2(CCN(C(=O)C3=CCCC3)C2)C1  0.693%
72. COc1ncc(-c2nccn2C(C)CCn2cccn2)cn1 (stereo not given)  0.728%
73. Cc1cc(C)n(CCCn2cncc2-c2ccc3c(c2)CC(C)N3C)n1 (stereo not given)  0.94%
74. CN(C)C(=O)CNC(=O)Nc1cccc(Cl)c1SC(F)F  1.31%
75. Cc1nc(C)c(C(=O)NCC(c2ccccc2Cl)N2CCOCC2)s1 (stereo not given)  1.4%
76. O=C1NC(c2cccnc2)=NC12CCN(CCCc1ccccc1)CC2  1.68%
77. O=C(CN1CCC(c2ccnn2CCO)CC1)NCc1ccco1  1.68%
78. Cc1ccc(CC(=O)NC(C)C(=O)N2CCS(=O)(=O)CC2)cc1 (stereo not given)  1.73%
79. CC(C)n1ccnc1CN1CCCN(C(=O)c2cccnc2O)CC1  1.74%
80. N#Cc1cc(F)ccc1NCC1CCS(=O)(=O)CC1  2.02%
81. CCCC(NC(=O)c1ccc(OC)cc1C)c1nnn[nH]1 (stereo not given)  2.06%
82. COCCNC(=O)C1CCCN1S(=O)(=O)c1sc(=O)[nH]c1C (stereo not given)  2.17%
83. COCc1c(C(=O)O)nnn1Cc1cccc(C(F)(F)F)c1  2.17%
84. CC(=O)N(C)Cc1ccccc1NC(=O)c1cnn(C)c1C  2.31%
85. CC1=N[C@@]2(CC[C@@H]3CN(C(=O)NCC(C)C)C[C@@H]32)C(=O)N1CC(C)C  2.68%
86. Cc1cccc(N(CC(=O)N2CCCCC2)Cc2ccno2)c1  3.1%
87. Cc1cc(C(=O)N2CCCC(C(=O)c3nccn3C)C2)c(=O)[nH]c1C (stereo not given)  3.15%
88. Cc1nc(CN2CCN(Cc3nccn3C)CC2)no1  3.44%
89. CNS(=O)(=O)CC(=O)N(C1CC1)C1Cc2ccccc2C1  3.45%
90. COc1c(C2CCCN2C(=O)c2sc(C)nc2C)c(C)nn1C (stereo not given)  3.62%
91. O=c1c2ccccc2cnn1Cc1cncn1C1CC1  3.72%
92. CC(C)c1nnc2n1CC(CNC/C=C/c1ccccc1)CC2 (stereo not given)  3.76%
93. CN1CCc2c(C#N)c(NCc3ccccc3)n3cnnc3c2C1  3.93%
94. Cc1ccc(C(=O)N2CCCC(n3cncn3)C2)o1 (stereo not given)  4.35%
95. CN(Cc1cccnc1)C[C@H]1CC[C@@H](Cc2ccc3c(cnn3C)c2)O1  5.15%
96. CC(C(=O)N1CCN(c2ccccc2Cl)CC1)n1cncn1 (stereo not given)  5.17%
97. CCS(=O)(=O)N1CC[C@H](OC)[C@@H]1Cc1ccncc1  5.43%
98. CN1CCC(C(=O)NCCC2CN(c3cnn(C)c(=O)c3)CCO2)CC1 (stereo not given)  5.75%
99. O=C(c1cnc2[nH]c(=O)[nH]c(=O)c2c1)N1CCCC1C1CCCC1 (stereo not given)  6.22%
100. Cc1ccc2[nH]c3c(c2c1)CN(C(=O)CN(C)CC1OCCO1)CC3  6.5%
101. CN(C)Cc1ccccc1CN(C)c1ncnc2[nH]ccc12  8.11%
102. CCOc1ccc(Cl)cc1C1CCCCN1 (stereo not given)  9.15%
103. Clc1cccc(-n2cnnn2)c1N1CCOCC1  9.43%
104. COc1ccccc1N1CCCC(NC(=O)Nc2cccnc2)C1 (stereo not given)  9.86%
105. CN(Cc1cccnc1)CC1CC12CCN(Cc1nccs1)CC2 (stereo not given)  10.2%
106. N#Cc1cc(Cl)ccc1N1CCOC(C(N)=O)C1 (stereo not given)  11.7%
107. COC(=O)C1CCN(C(=O)c2nnc3ccc(Cl)cc3n2)CC1  12.3%
108. Cc1nc(CN2CCOCC3(CCN(c4ccccn4)C3)C2)cs1 (stereo not given)  12.8%
109. CCOc1ccc([C@@H]2N[C@H](c3nccs3)Cc3ccsc32)cc1OC  38%
110. CC/N=c1\nc(NCC)nc2n1C(O)(Nc1cc(Cl)ccc1Cl)CS2 (stereo not given)  51.8%

From ChEMBL document CHEMBL4513216, “Probing the Open Global Health Chemical Diversity Library for Multistage-Active Starting Points for Next-Generation Antimalarials” (ACS Infect Dis, 2020)
